We go through ten compounds from ChEMBL document CHEMBL3124839, “Polyamine transport inhibitors: design, synthesis, and combination therapies with difluoromethylornithine” (J Med Chem, 2014).

Data set [1] can be described thus: Selectivity ratio of IC50 for polyamine transport-deficient CHO-MG cells to IC50 for CHO cells. The class given is ADME, cell-based, Cricetulus griseus. The following applies: chinese hamster, polyamine transport-deficient CHO-MG cells and CHO cells; read-out: Ratio IC50.
Data set [2] is described as follows: Competitive inhibition of polyamine transport system-mediated [3H]-spermidine uptake in DFMO-treated human L3.6PL cells after 15 mins by Lineweaver-Burk plot analysis in presence of aminoguanidine. Summed up: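 3H-spermidine uptake in L3.6pl cells in HBSS (with Ca2+/Mg2+) at 37 °C for 15 min, with 3H-Spd fixed at 1 μM and PTI at 0–3 μM. Cells were lysed in 0.1% SDS, counted by scintillation and normalized to BCA protein.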

Data set [3] is described as follows: Inhibition of polyamine transport system-mediated [3H]-spermidine uptake in DFMO-treated CHO cells after 48 hrs in presence of spermidine and aminoguanidine. The following applies: Cricetulus griseus.
The subject of another data set is CHO-MG. Description: Cytotoxicity against polyamine transport-deficient CHO-MG cells assessed as growth inhibition after 48 hrs by MTS assay in presence of aminoguanidine. It is filed as ADME, cell-based. As to conditions: Cricetulus griseus. Summed up: (§1)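 CHO and transport-deficient CHO-MG* cells (CHO-MG* medium with 2 μg/mL L-proline) plated at 10 000 cells/mL and pretreated 24 h with 1 mM aminoguanidine. Compound in PBS added after overnight incubation, then 48 h at 37 °C, 5% CO2. Growth read by MTS formazan absorbance at 490 nm against untreated control.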

For a further data set, the system named is CHO. As to the kind of experiment: Cytotoxicity against CHO cells assessed as growth inhibition after 48 hrs by MTS assay in presence of aminoguanidine. As to conditions: for IC50: Cricetulus griseus, CHO; for IC10: chinese hamster, cho. It is filed as cell-based, Cricetulus griseus. An outline of the steps: as §1
Data set [4] is described as follows: Inhibition of polyamine transport system-mediated [3H]-spermidine uptake in DFMO-treated human L3.6PL cells after 48 hrs in presence of spermidine and aminoguanidine.
The nature of data set [5]: Cytotoxicity against human L3.6PL cells assessed as growth inhibition after 48 hrs by MTS assay in presence of aminoguanidine. The following applies: for IC50: Homo sapiens, L3.6pl; for IC10: human, l3.6pl. The class given is cell-based. On the technique in general: Tetrazolium dyes change colour on reduction, which living cells bring about.
For data set [6], the species on record is Homo sapiens. As to the kind of experiment: Inhibition of polyamine transport system-mediated [3H]-spermidine uptake in DFMO-treated human L3.6PL cells after 48 hrs in presence of spermine and aminoguanidine.
For data set [7], the species on record is Homo sapiens. As to the kind of experiment: Inhibition of polyamine transport system-mediated [3H]-spermidine uptake in DFMO-treated human L3.6PL cells after 48 hrs in presence of putrescine and aminoguanidine.
A short description of data set [8]: Cytotoxicity against human L3.6PL cells assessed as growth inhibition after 48 hrs by MTS assay. The class given is cell-based.
The species named for data set [9] is Homo sapiens. Description: Inhibition of polyamine transport system in DFMO-treated human L3.6PL cells assessed as increase in spermine level at 7 uM after 48 hrs by HPLC analysis in presence of spermidine and aminoguanidine relative to control. Details: scale not given: the % may be the effect or the level left. Summed up:
(§2)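 L3.6pl cells (450 000 per 6 mL medium with 10% FBS) pretreated 24 h with 250 μM aminoguanidine, then 48 h at 37 °C with DFMO 8 mM, Spd 1 μM, PTI 7 μM, alone or combined. Acid lysates dansylated with 1,7-diaminoheptane as internal standard and polyamines quantified by HPLC as nmol/mg BCA protein. Growth given relative to untreated control.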

The species named for data set [10] is Homo sapiens. Description: Inhibition of polyamine transport system in DFMO-treated human L3.6PL cells assessed as reduction in intracellular spermidine level at 7 uM after 48 hrs by HPLC analysis in presence of spermidine and aminoguanidine relative to control. It is filed as cell-based. An outline of the steps: as §2
The species named for data set [11] is Homo sapiens. Description: Inhibition of polyamine transport system in DFMO-treated human L3.6PL cells assessed as reduction in intracellular putrescine level at 7 uM after 48 hrs by HPLC analysis in presence of spermidine and aminoguanidine. It is filed as cell-based. Summed up:
as §2

The species named for data set [12] is Homo sapiens. Description: Inhibition of polyamine transport system in human L3.6PL cells assessed as reduction in intracellular spermidine level at 7 uM after 48 hrs by HPLC analysis in presence of spermidine and aminoguanidine relative to control. The class given is cell-based. Summed up: as §2
The species named for data set [13] is Homo sapiens. As to the kind of experiment: Inhibition of polyamine transport system in human L3.6PL cells assessed as reduction in intracellular spermidine level at 7 uM after 48 hrs by HPLC analysis in presence of aminoguanidine relative to control. The class given is cell-based. An outline of the steps:
as §2

The nature of data set [14]: Cytotoxicity against DFMO-treated human L3.6PL cells assessed as growth at 7 uM after 48 hrs in presence of spermidine and aminoguanidine relative to control. The class given is functional. As to conditions: read-out: Activity. Summed up: as §2
The species entered for data set [15] is Homo sapiens. As to the kind of experiment: Inhibition of polyamine transport system in DFMO-treated human L3.6PL cells assessed as total polyamine level at 7 uM after 48 hrs by HPLC analysis in presence of spermidine and aminoguanidine relative to control. Summed up: as §2
Data set [16] can be described thus: Cytotoxicity against human L3.6PL cells assessed as growth at 7 uM after 48 hrs in presence of spermidine and aminoguanidine relative to control. It is filed as functional. The following applies: read-out: Activity. Summed up:
as §2

Data set [17] is filed under the species Homo sapiens. As to the kind of experiment: Inhibition of polyamine transport system in human L3.6PL cells assessed as total polyamine level at 7 uM after 48 hrs by HPLC analysis in presence of spermidine and aminoguanidine relative to control. It is filed as cell-based. An outline of the steps:
as §2

Data set [18] is described as follows: Cytotoxicity against human L3.6PL cells assessed as growth at 7 uM after 48 hrs in presence of aminoguanidine relative to control. The following applies: read-out: Activity. It is filed as functional. Summed up:
as §2

For data set [19], the species on record is Homo sapiens. Description: Inhibition of polyamine transport system in human L3.6PL cells assessed as total polyamine level at 7 uM after 48 hrs by HPLC analysis in presence of aminoguanidine relative to control. It is filed as cell-based. An outline of the steps: as §2
Data set [20] is filed under the species Homo sapiens. Description: Inhibition of polyamine transport system-mediated [3H]-spermidine uptake in DFMO-treated human L3.6PL cells at IC10 after 48 hrs in presence of aminoguanidine.
Data set [21] can be described thus: Cytotoxicity against human L3.6PL cells assessed as cell viability at 0.01 uM after 48 hrs by MTS assay in presence of aminoguanidine relative to control. It is filed as cell-based. The following applies: read-out: Activity. Summed up:
(§3)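 L3.6pl cells plated at 5000 cells/mL and pretreated 24 h with 250 μM aminoguanidine. Exposed to compound for 48 h at 37 °C. Growth read by MTS absorbance at 490 nm relative to untreated control.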

The nature of data set [22]: Cytotoxicity against human L3.6PL cells assessed as cell viability at 0.1 uM after 48 hrs by MTS assay in presence of aminoguanidine relative to control. As to conditions: read-out: Activity. It is filed as cell-based. Summed up:
as §3

[23] abbreviates: Homo sapiens, L3.6pl, read-out: EC50.

Structures are written as SMILES. The source made the active and inactive calls. The calls are words filed in the database; no cut-off is given here.

As to `NCCCCNCCCCNCc1c2ccccc2cc2ccccc12`, in data set [1], the selectivity ratio is 148.

With `Cl.NCCCCNCCCCNC(=O)c1cc(C(=O)NCCCCNCCCCN)cc(C(=O)NCCCCNCCCCN)c1`, the Ki (commonly the equilibrium dissociation constant of an inhibitor or competing ligand from its target) in data set [2] amounted to 0.398 µM. The EC50 (commonly the concentration at which the effect is half-maximal) in data set [3] was determined as 60 µM; in [4] (setting [23]), 89.8 µM. Further, the IC50 (in the data set with CHO-MG; with CHO; in data set [5]) was over 100 µM in each case. For the same compound, the 10% effect concentration (IC10) (in the data set with CHO; in data set [5]) was over 100 µM throughout.

`Cl.NCCCCNCCCCNCc1cc(CNCCCCNCCCCN)cc(CNCCCCNCCCCN)c1`: the Ki in data set [2] was 0.036 µM. Besides, the EC50 in [3] came to 0.34 µM; in data set [4] (setting [23]), 0.77 µM. The IC50 (as a rule, the concentration that inhibits the measured activity by half) was 66.9 µM with CHO-MG, over 100 µM with CHO, 188 µM in [8] and over 100 µM in data set [5]. Moreover, the 10% effect concentration (IC10) (in the data set with CHO; in [5]) was 10 µM each time. In addition, the inhibition result in the data set filed under Homo sapiens [6] and in the data set filed under Homo sapiens [7] was “Active” throughout.

As for `CNCCCCNCCCCNCc1cc(CNCCCCNCCCCNC)cc(CNCCCCNCCCCNC)c1.Cl`, the inhibition constant Ki in data set [2] is 0.055 µM. The results for the EC50 in data set [3] and in data set [4] (setting [23]) were 0.42 µM and 1.4 µM, respectively. For the same compound, the IC50 with CHO-MG was 122 µM; in the data set on CHO, over 100 µM; in data set [8], 183 µM; in data set [5] it was over 100 µM. Moreover, the IC10 (in the data set with CHO; in [5]) was 10 µM each time. The Activity was 67% in the data set filed under Homo sapiens [9], 19.9 nmol/mg in the data set filed under Homo sapiens [15], 37.4 nmol/mg in the data set filed under Homo sapiens [17] and 40.4 nmol/mg in the data set listed under Homo sapiens [19]. Further, the values for the inhibition in the data set filed under Homo sapiens [10], in the data set filed under Homo sapiens [12] and in the data set filed under Homo sapiens [13] were 87%, 33% and 27%, respectively. Besides, the inhibition – broadly, the relative decrease from the control value, in per cent – in the data set listed under Homo sapiens [11] is “Active”. The growth at 7 µM in data set [14] came out at 70%; in [16] it was 88%; in data set [18] it was 117%.

On to `Cl.NCCCCNCCCCNCCCCNC(=O)c1cc(C(=O)NCCCCNCCCCNCCCCN)cc(C(=O)NCCCCNCCCCNCCCCN)c1`, for which the selectivity ratio in data set [1] is 4.3. Moreover, the IC50 was 69.1 µM with CHO-MG, 16 µM in the data set on CHO and 9.7 µM in data set [5]. For the same compound, the IC10 (in the data set on CHO; in [5]) was 1 µM each time. The inhibition result in the data set filed under Homo sapiens [20] was “inactive”. The 50% effective concentration (EC50) entry in data set [4] is given as “Not Active”.

Consider `Cl.NCCCC[C@H](N)C(=O)NCCCNCCCCNCCCN`, for which the IC10 (in the data set on CHO; in [5]) was over 100 µM throughout.

On to `Cl.NCCCCNCCCCNCCCCNCc1cccc(CNCCCCNCCCCNCCCCN)c1`, for which, in [1], the selectivity ratio was 335. In addition, the IC50 in the data set with CHO-MG turned out to be 13.4 µM; in the data set on CHO, 0.04 µM; in data set [5] it was 7.5 µM. Besides, the IC10 (with CHO; in [5]) was 0.01 µM each time. Further, the inhibition entry in the data set listed under Homo sapiens [20] is “inactive”. For the same compound, the viability at 48 h, 0.01 µM in data set [21] is 8%. Further, in data set [4], the concentration for a half-maximal effect (EC50) result is reported as “Not Active”.

With `Cl.NCCCNCCCCNCCCNC(=O)c1cc(C(=O)NCCCNCCCCNCCCN)cc(C(=O)NCCCNCCCCNCCCN)c1`, the concentration for a half-maximal effect (EC50) result in [4] is “Not Active”. Moreover, in [5], the IC50 worked out at 47.5 µM and the IC10 (usually the concentration at which the effect reaches the 10% level) came to 8 µM.

Regarding `Cl.NCCCCNCCCCNCc1cccc(CNCCCCNCCCCN)c1`, the selectivity ratio in data set [1] amounted to 1070. In addition, the IC50 in the data set with CHO-MG worked out at 30 µM; in the data set with CHO it was 0.028 µM; in [5], 52.2 µM. Also, the IC10 with CHO was found to be 0.01 µM; in data set [5], 0.1 µM. Besides, the inhibition entry in the data set listed under Homo sapiens [20] was “inactive”. The viability at 48 h, 0.1 µM in [22] came out at 8%. In addition, the EC50 entry in data set [4] is “Not Active”.

Take `Cl.NCCCCNCCCCNCc1ccc(CNCCCCNCCCCN)cc1`: the selectivity ratio in data set [1] is 727. In addition, in the data set with CHO, the IC50 was 0.027 µM and the 10% effect concentration (IC10) stood at 0.001 µM.
